Experimental data from different studies.
Each line is one published result; the experiments were not run side by side.
Target: Calcium/calmodulin-dependent protein kinase kinase 2 (CAMKK2, Homo sapiens, UniProt Q96RR4)

| Structure (SMILES) | read-out | mode | method | concentration | measurement | result |
| --- | --- | --- | --- | --- | --- | --- |
| N#CCCc1ccc2c(c1)-c1[nH]c3ccc([N+](=O)[O-])cc3c1CC(=O)N2 | cell-free assay | – | – | 0.5 µM | remaining signal | 86.8% |
| FC(F)(F)Oc1cccc(-c2cnc3ccc(-c4ccncc4)nn23)c1 | enzyme activity | inhibitor | radiometric | 5 µM | activity vs control | 60% |
| CS(=O)(=O)Nc1cccc(-c2csc(NC(=O)CSc3nc4nccnc4c(=O)n3CCc3ccccc3)n2)c1 | enzyme activity | inhibitor | – | 10 µM | inhibition | 4% |
| COc1cc(Nc2cnc(C#N)c(O[C@H](C)CN(C)C)n2)ncc1-c1cnn(C)c1 | enzyme activity | inhibitor | radiometric | 1 µM | remaining activity | 103% |
| Cn1c2c(Cl)c(Cl)ccc2c2cn[nH]c(=O)c21 | thermal stability | – | DSF | 10 µM | ΔTm | 0.4 °C |
| Cc1c[nH]c2nccc(Oc3c(F)cc(Nc4cc(Cl)nc(N)n4)cc3F)c12 | cell-free assay | – | competition with immobilised ligand | 0.1 µM | remaining binding | 98% |
| O=C(Nc1cnn(-c2csc(C(=O)NC3COC3)c2)c1)Nc1ccccc1Cl | enzyme activity | inhibitor | – | 5 µM | remaining activity | 91.1% |
| CCCOc1ccc([C@H]2[C@H](C(=O)O)[C@@H](c3ccc4c(c3)OCO4)CN2CC(=O)Nc2c(CC)cccc2CC)cc1 | cell-free assay | – | competition with immobilised ligand | 1 µM | remaining binding | 93% |
| COc1cccc2c(NCc3ccccc3)nc(-n3c(N)nc4ccccc43)nc12 | target engagement in cells | inhibitor | chemoproteomics | 20 mM | inhibition | -5.8% |
| Nc1nc(Nc2ccccc2)sc1C(=O)c1c(F)cccc1F | enzyme activity | inhibitor | – | 10 µM | remaining activity | 12% |
| O=C(NCc1ncc(C(F)(F)F)cc1Cl)c1ccc2c(c1)C1(CCS(=O)(=O)CC1)[C@H](C1CC1)N2S(=O)(=O)c1ccc(F)cc1 | cell-free assay | – | competition with immobilised ligand | 1 µM | remaining binding | 100% |
| Cc1ccc(NC(=O)c2ccc(C)c(C(F)(F)F)c2)cc1C#Cc1nn(C2CCC(O)CC2)c2ncnc(N)c12 (centres unmarked) | cell-free assay | – | – | 10 µM | remaining signal | 55% |
| O=C(O)[C@H]1[C@H](Cn2nnc3ccccc3c2=O)CC[C@@H]1C(=O)c1ccc(OCCC2CCOCC2)cc1 | cell-free assay | – | competition with immobilised ligand | 1 µM | remaining binding | 90% |
| Cc1cc(NC(=O)c2cccc3cc(-c4cccc5[nH]nc(N)c45)ccc23)ccc1F | enzyme activity | inhibitor | – | 0.1 µM | activity vs control | 90% |
| O=C1NC(=O)c2cc(Nc3ccc(F)cc3)c(Nc3ccc(F)cc3)cc21 | cell-free assay | – | – | 0.5 µM | remaining signal | 88.3% |
| CN1CCN(c2cnc3c(C4CCN(C(=O)c5ccc(OC(F)(F)F)cc5N)CC4)ncnc3c2)CC1 | cell-free assay | – | competition with immobilised ligand | 1 µM | remaining binding | 100% |
| CC(C)(C)c1nc2c(s1)c1nc(N)ncc1c1ccc(NS(=O)(=O)c3c(F)cccc3F)c(F)c12 | enzyme activity | inhibitor | radiometric | 1 µM | remaining activity | 107% |
| CCCCNc1ncc2c(-c3ccc(F)cc3)nn(C[C@H]3CC[C@H](N)CC3)c2n1 | target engagement in cells | inhibitor | chemoproteomics | 20 mM | inhibition | 33.4% |
| O=C1Nc2ccc(Cl)cc2C1=Cc1cc(Cl)c(O)c(Cl)c1 | cell-free assay | – | – | 0.5 µM | remaining signal | 51.5% |
| CCN1CCC2(CC1)NC(=O)c1c(c3ccc(Cl)c(Cl)c3n1C)C2C#N (racemic) | thermal stability | – | DSF | 10 µM | ΔTm | 0.5 °C |
| Nc1nc(NC2CCCCC2)sc1C(=O)c1ccccc1 | enzyme activity | inhibitor | – | 10 µM | remaining activity | 63% |
| COc1cc(/C=C/C(=O)CC(=O)/C=C/c2ccc(O)c(OC)c2)ccc1O | enzyme activity | inhibitor | – | 1 µM | activity vs control | 44% |
| FC(F)c1nc2ccccc2n1-c1nc(N2CCOCC2)nc(N2CCOCC2)n1 | enzyme activity | inhibitor | – | 10 µM | remaining activity | 87% |
| CCOCCn1cc(C(=O)Nc2ccc(-n3nc(-c4cccnc4)cc3C(F)(F)F)cn2)ccc1=O | cell-free assay | – | competition with immobilised ligand | 1 µM | remaining binding | 100% |
| CN1CCC2(CC1)NC(=O)c1c(c3ccc(Cl)c(Cl)c3n1C)C2C#N (racemic) | thermal stability | – | DSF | 10 µM | ΔTm | 1 °C |
| C[C@H](c1ccnc(Nc2nc3ccc(-c4cc(N(C)C)ncn4)cc3[nH]2)c1)N1CCN(C(=O)CC(F)(F)F)CC1 | cell-free assay | – | competition with immobilised ligand | 0.1 µM | remaining binding | 77% |
| Cc1ccc(C(=O)Nc2ccc(CN3CCN(C)CC3)c(C(F)(F)F)c2)cc1C#Cc1cnc2cccnn12 | enzyme activity | inhibitor | – | 23.5 nM | remaining activity | 83% |
| COc1cc(-c2cn(C3CCc4ccccc4N(CC(F)(F)F)C3=O)nn2)ccc1-n1ccc(C)n1 (centres unmarked) | cell-free assay | – | competition with immobilised ligand | 1 µM | remaining binding | 100% |
| Cn1c(=O)n(-c2ccc(C(C)(C)C#N)cc2)c2c3cc(-c4cnc5ccccc5c4)ccc3ncc21 | enzyme activity | inhibitor | – | 10 µM | remaining activity | 61% |
